Results on 3 molecules are retold here after ChEMBL document CHEMBL1128525, “The role of water molecules in the structure-based design of (5-hydroxynorvaline)-2-cyclosporin: synthesis, biological activity, and crystallographic analysis with cyclophilin A” (J Med Chem, 1995).

One experiment is filed under the species Mus musculus. The experiment in a line: The compound was evaluated in vitro for the immunosuppressive activity in mouse mixed lymphocyte reaction (MLR_M). Format: functional. The method, boiled down: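 Cellular immunosuppression read in the mouse mixed lymphocyte reaction or the interleukin-2 reporter gene assay. The IC50 in nM is the mean of three independent experiments.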

The target of experiment [1] is T1, Peptidyl-prolyl cis-trans isomerase A (Homo sapiens, UniProt P62937). The experiment in a line: In vitro binding affinity against cyclophilin A by rotamase assay.
T1 sequence (P62937 whole entry): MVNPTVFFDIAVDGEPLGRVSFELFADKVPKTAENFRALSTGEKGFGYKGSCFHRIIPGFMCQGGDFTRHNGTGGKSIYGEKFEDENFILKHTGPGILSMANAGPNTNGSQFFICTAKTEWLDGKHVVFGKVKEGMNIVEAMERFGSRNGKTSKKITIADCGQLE
Experiment [2] deals with T1, Peptidyl-prolyl cis-trans isomerase A. The experiment in a line: In vitro binding affinity against cyclophilin A by ELISA.

Broadly, the IC50 is the concentration at which inhibition is half-maximal. Read a high IC50 as lower potency. In the case of `C/C=C/C[C@@H](C)[C@@H](O)[C@@H]1C(=O)N[C@H](CCCO)C(=O)N(C)CC(=O)N(C)[C@H](CC(C)C)C(=O)N[C@H](C(C)C)C(=O)N(C)[C@H](CC(C)C)C(=O)N[C@H](C)C(=O)N[C@@H](C)C(=O)N(C)[C@H](CC(C)C)C(=O)N(C)[C@H](CC(C)C)C(=O)N(C)[C@H](C(C)C)C(=O)N1C`, the IC50 stood at 140 nM in the experiment listed under Mus musculus, 256 nM in experiment [1] and 450 nM in experiment [2].
`C/C=C/C[C@@H](C)[C@@H](O)[C@H]1C(=O)N[C@@H](CCC)C(=O)N(C)CC(=O)N(C)[C@@H](CC(C)C)C(=O)N[C@@H](C(C)C)C(=O)N(C)[C@@H](CC(C)C)C(=O)N[C@@H](C)C(=O)N[C@H](C)C(=O)N(C)[C@@H](CC(C)C)C(=O)N(C)[C@@H](CC(C)C)C(=O)N(C)[C@@H](C(C)C)C(=O)N1C` [GECLOSPORIN]: the IC50 in the experiment filed under Mus musculus came out at 46 nM; in experiment [1] it was 130 nM; in experiment [2], 310 nM.
For `C/C=C/C[C@@H](C)[C@@H](O)[C@@H]1C(=O)N[C@H](CCC)C(=O)N(C)[C@@H](CO)C(=O)N(C)[C@H](CC(C)C)C(=O)N[C@H](C(C)C)C(=O)N(C)[C@H](CC(C)C)C(=O)N[C@H](C)C(=O)N[C@@H](C)C(=O)N(C)[C@H](CC(C)C)C(=O)N(C)[C@H](CC(C)C)C(=O)N(C)[C@H](C(C)C)C(=O)N1C` the same measures were 56 nM, 48 nM and 93 nM.
